Our source for the Ki and inhibition values is ChEMBL document CHEMBL1124975 (J Med Chem, 1990).

Assay [1] is described as follows: (§1) Binding affinity towards 5-hydroxytryptamine 3 receptor by displacement of [3H]2 in Neuroblastoma-Glioma NG-108-15 cells. Background: Displacement assays read how much labelled ligand stays bound in the presence of the test substance.
Assay [2] concerns the target T1, Serotonin 3 (5-HT3) receptor (Rattus norvegicus) (UniProt P35563+Q9JJ16). Description: Serotonin receptor antagonist activity was measured as ability to block the serotonin-induced Bezold-Jarisch reflex in rats after iv administration of 20 ug/Kg. Format: functional, organism-based. The gist of the method: (§2)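 Anaesthetic and strain not given; rats dosed iv with test compound via a right femoral vein cannula. Serotonin 100 μg kg-1 iv was given through the same route 1 min after drug. Inhibition of the serotonin-induced bradycardia (Bezold-Jarisch reflex) was scored.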

For assay [3], the target named is 5-hydroxytryptamine receptor 3A. Described as §1.
For assay [4], the target named is T2, 5-hydroxytryptamine receptor 2C (Rattus norvegicus, UniProt P08909).
T2 sequence (P08909 whole entry): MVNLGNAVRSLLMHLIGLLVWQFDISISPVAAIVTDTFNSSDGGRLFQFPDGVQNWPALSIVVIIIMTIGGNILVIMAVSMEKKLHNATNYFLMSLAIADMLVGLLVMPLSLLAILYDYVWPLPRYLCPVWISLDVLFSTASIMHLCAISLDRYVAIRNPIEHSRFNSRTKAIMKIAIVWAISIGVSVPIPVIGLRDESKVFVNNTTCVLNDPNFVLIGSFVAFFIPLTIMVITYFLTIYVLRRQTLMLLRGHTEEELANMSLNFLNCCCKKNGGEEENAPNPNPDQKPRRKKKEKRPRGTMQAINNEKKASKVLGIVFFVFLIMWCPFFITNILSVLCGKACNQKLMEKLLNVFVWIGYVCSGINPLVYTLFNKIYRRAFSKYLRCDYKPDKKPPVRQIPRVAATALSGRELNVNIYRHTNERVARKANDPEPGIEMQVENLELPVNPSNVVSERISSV
Nature of the assay: Binding affinity for 5-hydroxytryptamine 1C receptor was determined by using [3H]- mesulergine as radioligand.

Assay [5] deals with T3, 5-hydroxytryptamine receptor 1A (Mus musculus, UniProt Q64264).
T3 sequence (Q64264 whole entry): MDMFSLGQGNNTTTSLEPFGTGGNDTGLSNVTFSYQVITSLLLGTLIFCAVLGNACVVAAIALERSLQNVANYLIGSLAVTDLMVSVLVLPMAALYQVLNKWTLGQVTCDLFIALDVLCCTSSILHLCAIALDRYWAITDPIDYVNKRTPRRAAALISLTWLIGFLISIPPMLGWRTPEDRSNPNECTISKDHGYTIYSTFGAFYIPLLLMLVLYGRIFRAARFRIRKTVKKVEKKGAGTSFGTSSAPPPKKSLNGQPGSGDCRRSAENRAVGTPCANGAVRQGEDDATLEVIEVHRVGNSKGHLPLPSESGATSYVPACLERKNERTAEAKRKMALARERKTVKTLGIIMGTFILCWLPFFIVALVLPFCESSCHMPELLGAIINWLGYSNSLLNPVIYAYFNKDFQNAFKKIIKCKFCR
Nature of the assay: Binding affinity for 5-hydroxytryptamine 1A receptor was determined by using [3H]8-OH-DPAT as radioligand.

The target of assay [6] is 5-hydroxytryptamine receptor 2A (Bos taurus, UniProt Q75Z89). Description: Binding affinity for 5-hydroxytryptamine 2 receptor was determined by using [3H]ketanserin as radioligand.
Chain of 5-hydroxytryptamine receptor 2A (Q75Z89 whole entry): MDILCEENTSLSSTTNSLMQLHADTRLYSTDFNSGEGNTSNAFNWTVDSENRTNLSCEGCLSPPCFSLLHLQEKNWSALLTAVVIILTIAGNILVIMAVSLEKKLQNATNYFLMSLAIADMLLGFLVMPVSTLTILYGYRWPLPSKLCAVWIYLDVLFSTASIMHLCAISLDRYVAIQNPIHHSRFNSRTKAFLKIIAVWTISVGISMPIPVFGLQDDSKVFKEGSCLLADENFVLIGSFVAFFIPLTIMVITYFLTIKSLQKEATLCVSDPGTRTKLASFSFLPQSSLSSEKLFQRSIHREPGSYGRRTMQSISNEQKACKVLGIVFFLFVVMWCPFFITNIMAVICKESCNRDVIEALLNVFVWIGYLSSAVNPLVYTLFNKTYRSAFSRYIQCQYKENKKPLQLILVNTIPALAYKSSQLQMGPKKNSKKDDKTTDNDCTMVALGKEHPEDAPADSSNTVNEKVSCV
Assay [7] has as its target GABA-A receptor; anion channel. Nature of the assay: Displacement of [3H]flunitrazepam from GABA-A Benzodiazepine receptor. Format: protein-complex assay.
Assay [8] has as its target Beta-2 adrenergic receptor (Canis lupus familiaris, UniProt P54833). Description: Binding affinity for Beta adrenergic receptor was determined by using [3H]dihydroalprenolol as radioligand.
Assay [9] concerns the target D(1A) dopamine receptor (Mus musculus, UniProt Q61616). Description: Binding affinity for Dopamine receptor D1 was determined by using [3H]SCH-23390 as radioligand.
Assay [10] addresses D(2) dopamine receptor (Homo sapiens, UniProt P14416). Description: Binding affinity for Dopamine receptor D2 was determined by using [3H]spiperone as radioligand.
Assay [11] deals with Muscarinic acetylcholine receptor M3 (Rattus norvegicus, UniProt P08483). Nature of the assay: Binding affinity for Muscarinic acetylcholine receptor was determined by using [3H]QNB as radioligand.
Chain of Muscarinic acetylcholine receptor M3 (P08483 whole entry): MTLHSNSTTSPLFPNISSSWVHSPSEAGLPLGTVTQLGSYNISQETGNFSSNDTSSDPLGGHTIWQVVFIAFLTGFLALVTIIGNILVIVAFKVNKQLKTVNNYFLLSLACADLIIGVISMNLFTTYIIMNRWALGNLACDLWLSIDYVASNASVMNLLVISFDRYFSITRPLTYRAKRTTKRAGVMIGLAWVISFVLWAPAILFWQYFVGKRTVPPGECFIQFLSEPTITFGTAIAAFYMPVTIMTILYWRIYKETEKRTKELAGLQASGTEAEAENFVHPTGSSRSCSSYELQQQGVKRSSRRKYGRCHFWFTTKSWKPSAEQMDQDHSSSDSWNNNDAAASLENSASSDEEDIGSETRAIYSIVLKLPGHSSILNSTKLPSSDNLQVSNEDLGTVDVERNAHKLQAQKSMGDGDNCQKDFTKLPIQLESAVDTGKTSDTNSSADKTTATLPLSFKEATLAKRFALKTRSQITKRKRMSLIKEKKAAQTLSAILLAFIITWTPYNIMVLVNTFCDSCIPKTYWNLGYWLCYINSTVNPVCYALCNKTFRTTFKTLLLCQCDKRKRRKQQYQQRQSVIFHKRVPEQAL
In assay [12] the target is Mu-type opioid receptor (Homo sapiens, UniProt P35372). Description: Binding affinity for Opioid receptor mu 1 was determined by using [3H]naloxone as radioligand.
Chain of Mu-type opioid receptor (P35372 whole entry): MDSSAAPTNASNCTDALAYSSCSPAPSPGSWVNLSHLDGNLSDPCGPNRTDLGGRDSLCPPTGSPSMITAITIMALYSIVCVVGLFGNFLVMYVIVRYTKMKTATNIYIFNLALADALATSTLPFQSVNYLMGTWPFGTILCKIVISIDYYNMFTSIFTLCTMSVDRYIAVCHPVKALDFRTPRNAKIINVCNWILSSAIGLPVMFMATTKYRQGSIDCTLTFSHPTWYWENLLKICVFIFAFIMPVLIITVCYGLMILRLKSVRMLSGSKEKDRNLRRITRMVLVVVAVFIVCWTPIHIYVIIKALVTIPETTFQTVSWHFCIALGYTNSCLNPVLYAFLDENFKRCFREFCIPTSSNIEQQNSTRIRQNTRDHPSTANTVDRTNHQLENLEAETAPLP
Assay [13] has as its target Sigma non-opioid intracellular receptor 1 (Homo sapiens, UniProt Q99720). Description: Binding affinity for Sigma opioid receptor was determined by using [3H](+)-3-(3-hydroxyphenyl)N-1-propyl-piperdine((+)-3-PPP) as radioligand.
The target of assay [14] is 5-hydroxytryptamine receptor 1B (Rattus norvegicus) (UniProt P28564). Nature of the assay: Binding affinity for 5-hydroxytryptamine 1B receptor was determined by using [3H]5-HT as radioligand.
Chain of 5-hydroxytryptamine receptor 1B (Rattus norvegicus) (P28564 whole entry, looked up): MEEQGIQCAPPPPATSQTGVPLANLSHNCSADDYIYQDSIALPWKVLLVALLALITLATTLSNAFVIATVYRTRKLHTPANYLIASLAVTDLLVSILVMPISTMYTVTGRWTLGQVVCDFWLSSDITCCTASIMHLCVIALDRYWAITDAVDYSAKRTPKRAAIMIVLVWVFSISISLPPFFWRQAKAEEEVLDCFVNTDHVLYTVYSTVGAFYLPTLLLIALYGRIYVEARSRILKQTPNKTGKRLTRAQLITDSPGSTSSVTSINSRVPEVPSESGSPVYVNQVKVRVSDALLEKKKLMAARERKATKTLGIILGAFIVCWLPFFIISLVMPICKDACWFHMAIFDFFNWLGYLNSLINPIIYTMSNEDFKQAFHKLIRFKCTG
For assay [15], the target named is T1, Serotonin 3 (5-HT3) receptor (Rattus norvegicus). Description: Serotonin receptor antagonist activity was measured as ability to block the serotonin-induced Bezold-Jarisch reflex in rats after iv administration of 10 ug/Kg. Format: functional, organism-based. Conditions: in the assay text read “2 ug/Kg” for “10 ug/Kg”. The gist of the method:
as §2

Assay [16] shares this target. Nature of the assay: Serotonin receptor antagonist activity was measured as ability to block the serotonin-induced Bezold-Jarisch reflex in rats after iv administration of 100 ug/Kg. Format: functional, organism-based. The gist of the method: as §2
For assay [17] the target is unchanged. Nature of the assay: Serotonin receptor antagonist activity was measured as ability to block the serotonin-induced Bezold-Jarisch reflex in rats after iv administration of 2 ug/Kg. Format: functional, organism-based. In outline:
as §2

The target is the same in assay [18]. Description: Serotonin receptor antagonist activity was measured as ability to block the serotonin-induced Bezold-Jarisch reflex in rats after iv administration of 5 ug/Kg. Format: functional, organism-based. The gist of the method: as §2

Chain of D(1A) dopamine receptor (Q61616 whole entry): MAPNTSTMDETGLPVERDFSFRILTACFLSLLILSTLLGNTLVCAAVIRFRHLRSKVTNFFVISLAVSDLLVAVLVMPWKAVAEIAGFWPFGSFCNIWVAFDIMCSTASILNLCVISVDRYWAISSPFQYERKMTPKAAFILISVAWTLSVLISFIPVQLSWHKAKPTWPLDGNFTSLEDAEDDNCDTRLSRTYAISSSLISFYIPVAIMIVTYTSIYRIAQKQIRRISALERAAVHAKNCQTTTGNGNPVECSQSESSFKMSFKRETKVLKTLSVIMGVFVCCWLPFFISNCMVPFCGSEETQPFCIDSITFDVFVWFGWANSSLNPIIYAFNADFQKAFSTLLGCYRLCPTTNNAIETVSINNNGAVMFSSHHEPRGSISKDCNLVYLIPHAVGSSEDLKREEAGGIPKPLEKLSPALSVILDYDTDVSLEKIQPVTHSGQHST
Chain of D(2) dopamine receptor (P14416 whole entry): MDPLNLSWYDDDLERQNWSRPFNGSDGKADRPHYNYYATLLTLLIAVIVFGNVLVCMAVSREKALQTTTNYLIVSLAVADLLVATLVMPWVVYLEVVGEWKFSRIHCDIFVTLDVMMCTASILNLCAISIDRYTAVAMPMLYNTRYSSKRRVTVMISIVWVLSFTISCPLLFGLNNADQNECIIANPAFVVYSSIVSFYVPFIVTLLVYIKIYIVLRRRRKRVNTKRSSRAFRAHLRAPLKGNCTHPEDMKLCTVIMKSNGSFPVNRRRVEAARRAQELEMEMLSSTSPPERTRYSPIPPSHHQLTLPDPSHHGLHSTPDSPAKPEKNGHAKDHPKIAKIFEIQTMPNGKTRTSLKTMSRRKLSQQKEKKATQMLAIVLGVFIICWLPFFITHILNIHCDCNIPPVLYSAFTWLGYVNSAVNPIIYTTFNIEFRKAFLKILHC
Chain of Beta-2 adrenergic receptor (P54833 whole entry): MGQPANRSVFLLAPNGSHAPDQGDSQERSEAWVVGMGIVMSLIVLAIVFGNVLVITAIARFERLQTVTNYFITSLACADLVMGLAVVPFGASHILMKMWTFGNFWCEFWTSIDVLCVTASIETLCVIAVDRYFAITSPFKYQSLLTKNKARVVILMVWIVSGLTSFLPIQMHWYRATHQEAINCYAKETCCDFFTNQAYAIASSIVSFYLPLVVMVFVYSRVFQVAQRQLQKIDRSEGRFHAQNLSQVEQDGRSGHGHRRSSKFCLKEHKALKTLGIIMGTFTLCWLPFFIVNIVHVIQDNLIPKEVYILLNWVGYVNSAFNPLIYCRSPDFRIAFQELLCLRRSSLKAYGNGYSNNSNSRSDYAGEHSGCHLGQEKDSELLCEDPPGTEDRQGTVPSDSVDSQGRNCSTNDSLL
Chain of Sigma non-opioid intracellular receptor 1 (Q99720 whole entry): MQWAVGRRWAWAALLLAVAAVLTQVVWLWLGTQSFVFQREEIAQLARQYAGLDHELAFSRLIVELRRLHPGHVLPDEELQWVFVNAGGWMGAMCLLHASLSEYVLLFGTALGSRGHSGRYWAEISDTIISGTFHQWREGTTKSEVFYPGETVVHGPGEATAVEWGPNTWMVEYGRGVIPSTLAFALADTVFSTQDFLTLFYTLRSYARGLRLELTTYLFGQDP

In the case of `Cc1[nH]cnc1Cc1nc(-c2cccc(F)c2)cs1`, the Ki (in general, a measure of affinity in units of concentration, obtained from inhibition or displacement) in [1] came out at 3.7 nM.

The compound `COc1c(-c2csc(Cc3[nH]cnc3C)n2)ccc2ccccc12` yielded an inhibitory constant (Ki) in assay [1] of 95 nM.

`Cc1[nH]cnc1Cc1nc(-c2ccc(Cl)cc2)cs1` had a Ki in [1] of 34 nM.

Consider `Cc1nccn1CC1CCc2c(c3ccccc3n2C)C1=O` (stereo unspecified), for which the inhibition (usually the share of the control response that was lost under treatment) in assay [2] worked out at 89.7%.

With `COc1ccccc1-c1csc(Cc2c[nH]cn2)n1`, the affinity in [1] corresponds to a Ki of 0.29 nM.

In turn, `N=C(N)NCCCOC(=O)c1c[nH]c2ccccc12` had a Ki in assay [1] of 27 nM.

In turn, `Cc1[nH]cnc1Cc1nc(-c2cccc(Br)c2)cs1` gave a Ki in assay [1] of 2 nM.

As to `Cc1nc[nH]c1Cc1nc(-c2c[nH]c3ccccc23)cs1`, the affinity in assay [3] corresponds to a Ki of 12 nM.

Consider `N=C(N)NCCCCOC(=O)c1c[nH]c2ccccc12`, for which the Ki in assay [1] turned out to be 29 nM.

Compound `N=C(N)NCCOC(=O)c1c[nH]c2ccccc12` showed a Ki in assay [1] of 7.1 nM.

For `Cc1[nH]cnc1Cc1nc(-c2ccc(Br)cc2)cs1`, the Ki in assay [1] was 270 nM.

In [1], `Cc1[nH]cnc1Cc1nc(-c2cccc(Cl)c2)cs1` came in with a Ki of 0.88 nM.

`COc1cccc(-c2csc(Cc3[nH]cnc3C)n2)c1` gave a Ki in assay [1] of 2 nM.

Turning to `Cc1nc[nH]c1Cc1nc(-c2ccccc2)cs1`, the Ki is > 1000 nM in assay [4]; > 1000 nM in [5]; > 1000 nM in assay [6]; 1.8 nM in [3]; > 1000 nM in assay [7]; > 1000 nM in [8]. Further, the inhibition constant Ki in [9], in assay [10], in assay [11], in assay [12], in assay [13] and in assay [14] was > 1000 nM each time.

For `Cc1ccc(-c2csc(Cc3[nH]cnc3C)n2)cc1`, the Ki in assay [1] is 110 nM.

For `c1cnc2c(-c3csc(Cc4c[nH]cn4)n3)cccc2c1`, the affinity in [1] corresponds to a Ki of 0.31 nM.

On to `CCOc1ccccc1-c1csc(Cc2[nH]cnc2C)n1`, for which the inhibition constant (Ki) in [1] was 0.95 nM.

Regarding `Cc1[nH]cnc1Cc1nc(-c2ccc(F)cc2)cs1`, the Ki in assay [1] is 4.9 nM.

Take `Cc1[nH]cnc1Cc1nc(-c2ccccc2C(F)(F)F)cs1`: the affinity in assay [1] corresponds to a Ki of 61 nM.

As to `CN1[C@@H]2CC[C@H]1C[C@@H](OC(=O)c1c[nH]c3ccccc13)C2`, the inhibition in assay [15] came to 77.5%.

`Cc1[nH]cnc1Cc1nc(-c2c[nH]c3ccccc23)cs1` yielded an inhibition in assay [16] of 45.2%.

On to `Cc1[nH]cnc1Cc1nc(-c2cccc3cccnc23)cs1`, for which the figures for the inhibition in assay [17] and in [2] were 43% and 91.9%, respectively. Besides, the Ki in assay [3] is 1 nM.

`CN1[C@@H]2CC[C@H]1C[C@H](OC(=O)c1ccccc1)C2` displayed a Ki in assay [1] of 329 nM.

Regarding `Cc1[nH]cnc1Cc1nc(-c2ccccc2)cs1`, the values for the inhibition in assay [16] and in [17] were 100% and 10.7%, respectively.

On to `COc1ccc(-c2csc(Cc3[nH]cnc3C)n2)cc1`, for which the Ki in assay [1] came to 390 nM.

In [1], `COc1ccc2ccccc2c1-c1csc(Cc2[nH]cnc2C)n1` returned a Ki of 400 nM.

As for `Cc1[nH]cnc1Cc1nc(-c2ccccc2F)cs1`, the inhibition in assay [17] came to 66.4%. The affinity in [3] corresponds to a Ki of 1.94 nM.

In the case of `COc1ccccc1-c1csc(Cc2[nH]cnc2C)n1`, the inhibition in assay [16] worked out at 100%; in [17], 57.9%; in assay [18] it was 88.5%. For the same compound, in [3], the Ki is 0.42 nM.

In assay [1], `N=C(N)NCc1nc(-c2c[nH]c3ccccc23)cs1` came in with a Ki of 3.3 nM.

The compound `c1ccc(-c2csc(Cc3c[nH]cn3)n2)cc1` came in with a Ki in assay [1] of 1 nM.

In assay [1], `Cc1[nH]cnc1Cc1nc(-c2ccccc2O)cs1` gave a Ki of 1.5 nM.

In assay [1], `COc1cccc(OC)c1-c1csc(Cc2[nH]cnc2C)n1` displayed an inhibitory constant (Ki) of 430 nM.

In the case of `Cc1ccccc1-c1csc(Cc2[nH]cnc2C)n1`, the affinity in assay [1] corresponds to a Ki of 8.7 nM.
